Reference: ChEMBL document CHEMBL4811229, “Leveraging Peptaibol Biosynthetic Promiscuity for Next-Generation Antiplasmodial Therapeutics” (J Nat Prod, 2021)
Where a SMILES comes first, the peptide text is derived from it. [ ]: non-standard residue; d: D form. The star is where a group is joined. X1 = CC(C)C[C@@H](C[N+]1=C2CCCN2CCC1)N*; Leu(ol) = CC(C)C[C@H](N)CO; dIva = CC[C@@](C)(N)C(=O)O; Pip = O=C(O)[C@@H]1CCCCN1; Iva = CC[C@](C)(N)C(=O)O; Aib = CC(C)(N)C(=O)O; βAla = NCCC(=O)O

Tests used:
Plasmodium falciparum = test: Antiplasmodial activity against multidrug-resistant Plasmodium falciparum Dd2 infected in human A-positive erythrocytes assessed as reduction in parasitemia incubated for 72 hrs by fluorescence-based SYBR-Green-1 assay; format: functional, organism-based; conditions: Dd2, Erythrocyte
HepG2 = test: Cytotoxicity against human HepG2 cells assessed as decrease in cell viability measured after 48 hrs by MTS assay; format: cell-based; conditions: HepG2, 48 h
In short: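 After 48 h at 37 °C and 5% CO2, MTS was added for 4 h and absorbance read at 490 nm. Values were normalized to Triton X-100-lysed wells (0% growth) and untreated wells. EC50 is the mean of triplicate experiments.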

[1] = Selectivity index, ratio of EC50 for human HepG2 cells to EC50 for antiplasmodial activity against multidrug-resistant Plasmodium falciparum Dd2 infected in human A-positive erythrocytes; format: toxicity, cell-based; conditions: read-out: Ratio EC50

SMILES	EC50 (Plasmodium falciparum)	EC50 (HepG2)	selectivity ratio [1]
CC[C@H](C)[C@H](NC(=O)C(C)(C)NC(=O)[C@H](CCC(N)=O)NC(=O)C(C)(C)NC(=O)C(C)(C)NC(=O)[C@H](C)NC(=O)[C@H](C)NC(=O)[C@H](C)NC(=O)C(C)(C)NC(C)=O)C(=O)NC(C)(C)C(=O)NCC(=O)N[C@@H](CC(C)C)C(=O)NC(C)(C)C(=O)N1CCC[C@H]1C(=O)N[C@H](C(=O)NC(C)(C)C(=O)N[C@](C)(CC)C(=O)N[C@@H](CCC(N)=O)C(=O)N[C@@H](CCC(N)=O)C(=O)N[C@H](CO)Cc1ccccc1)C(C)C	520 nM	3350 nM	6
CCCCCCCC(=O)NC(C)(C)C(=O)NCC(=O)N[C@@H](CC(C)C)C(=O)NC(C)(C)C(=O)NCC(=O)NCC(=O)N[C@H](C(=O)NC(C)(C)C(=O)NCC(=O)N[C@H](C(=O)N[C@H](CO)CC(C)C)C(C)C)C(C)C	–	–	> 10
CC[C@H](C)[C@H](NC(=O)[C@H](C)NC(=O)[C@@H]1CCCN1C(=O)C(C)(C)NC(=O)[C@H](CC(C)C)NC(=O)[C@H](CCC(N)=O)NC(=O)C(C)(C)NC(C)=O)C(=O)NC(C)(C)C(=O)N1CCC[C@H]1C(=O)NC(C)(C)C(=O)N[C@@H](CC(C)C)C(=O)N[C@](C)(CC)C(=O)N1CCC[C@H]1C(=O)N[C@H](CO)CC(C)C	630 nM	> 25000 nM	> 40
CCCCCCCC(=O)NC(C)(C)C(=O)NCC(=O)N[C@@H](CC(C)C)C(=O)NC(C)(C)C(=O)NCC(=O)NCC(=O)N[C@H](C(=O)NC(C)(C)C(=O)NCC(=O)N[C@H](C(=O)N[C@H](CO)CC(C)C)[C@@H](C)CC)C(C)C	–	–	> 8
CC[C@H](C)[C@H](NC(=O)[C@H](CO)NC(=O)[C@@H]1CCCN1C(=O)C(C)(C)NC(=O)[C@H](CC(C)C)NC(=O)[C@H](CC(N)=O)NC(=O)C(C)(C)NC(C)=O)C(=O)NC(C)(C)C(=O)N1CCC[C@H]1C(=O)NC(C)(C)C(=O)N[C@@H](CC(C)C)C(=O)N[C@](C)(CC)C(=O)N1CCC[C@H]1C(=O)N[C@H](CO)CC(C)C	520 nM	> 25000 nM	> 48
CC[C@@](C)(NC(=O)[C@H](CC(C)C)NC(=O)C(C)(C)NC(=O)[C@@H]1CCCN1C(=O)C(C)(C)NC(=O)[C@@H](NC(=O)[C@H](C)NC(=O)[C@@H]1CCCN1C(=O)C(C)(C)NC(=O)[C@H](CC(C)C)NC(=O)[C@H](CCC(N)=O)NC(=O)C(C)(C)NC(C)=O)C(C)C)C(=O)N1CCC[C@H]1C(=O)N[C@H](CO)CC(C)C	1320 nM	> 25000 nM	> 19
CCCCCCCC(=O)NC(C)(C)C(=O)NCC(=O)N[C@@H](CC(C)C)C(=O)NC(C)(C)C(=O)NCC(=O)NCC(=O)N[C@@H](CC(C)C)C(=O)NC(C)(C)C(=O)NCC(=O)N[C@H](C(=O)N[C@H](CO)CC(C)C)[C@@H](C)CC	930 nM	8090 nM	9
CC[C@](C)(NC(=O)[C@H](CC(C)C)NC(=O)[C@H](C)NC(=O)C(C)(C)NC(=O)[C@@H]1CCCCN1C(=O)C(C)(C)NC(=O)C(C)(C)NC(=O)CNC(=O)CCNC(=O)[C@H](CC(C)C)NC(=O)C(C)(C)NC(=O)C(C)(C)NC(=O)[C@@H]1CCCCN1C(=O)C(C)(C)NC(=O)[C@@H]1CCCCN1C(C)=O)C(=O)N[C@@H](CC(C)C)C[N+]1=C2CCCN2CCC1 (Ac-[Pip][Aib][Pip][Aib][Aib]L[βAla]G[Aib][Aib][Pip][Aib]AL[Iva]-X1)	390 nM	> 25000 nM	> 64
CC[C@H](C)[C@H](NC(=O)[C@H](C)NC(=O)[C@@H]1CCCN1C(=O)C(C)(C)NC(=O)[C@H](CC(C)C)NC(=O)[C@H](CC(N)=O)NC(=O)[C@@](C)(CC)NC(C)=O)C(=O)NC(C)(C)C(=O)N1CCC[C@H]1C(=O)N[C@](C)(CC)C(=O)N[C@@H](CC(C)C)C(=O)NC(C)(C)C(=O)N1CCC[C@H]1C(=O)N[C@H](CO)CC(C)C (Ac-[dIva]NL[Aib]PAI[Aib]P[dIva]L[Aib]P[Leu(ol)])	–	–	> 40
CC[C@H](C)[C@H](NC(=O)[C@H](CO)NC(=O)[C@@H]1CCCN1C(=O)C(C)(C)NC(=O)[C@H](CC(C)C)NC(=O)[C@H](CC(N)=O)NC(=O)[C@@](C)(CC)NC(C)=O)C(=O)NC(C)(C)C(=O)N1CCC[C@H]1C(=O)N[C@](C)(CC)C(=O)N[C@@H](CC(C)C)C(=O)NC(C)(C)C(=O)N1CCC[C@H]1C(=O)N[C@H](CO)CC(C)C (Ac-[dIva]NL[Aib]PSI[Aib]P[dIva]L[Aib]P[Leu(ol)])	–	–	> 48
CC[C@H](C)[C@H](NC(=O)[C@H](CC(C)C)NC(=O)[C@H](CCC(N)=O)NC(=O)[C@@](C)(CC)NC(C)=O)C(=O)NC(C)(C)C(=O)N1CCC[C@H]1C(=O)N[C@](C)(CC)C(=O)N[C@@H](CC(C)C)C(=O)NC(C)(C)C(=O)N1CCC[C@H]1C(=O)N[C@H](CO)CC(C)C (Ac-[dIva]QLI[Aib]P[dIva]L[Aib]P[Leu(ol)])	–	–	> 250
CC[C@H](C)[C@H](NC(=O)[C@H](C)NC(=O)[C@@H]1CCCN1C(=O)C(C)(C)NC(=O)[C@H](CC(C)C)NC(=O)[C@H](CCC(N)=O)NC(=O)[C@@](C)(CC)NC(C)=O)C(=O)NC(C)(C)C(=O)N1CCC[C@H]1C(=O)N[C@](C)(CC)C(=O)N[C@@H](CC(C)C)C(=O)NC(C)(C)C(=O)N1CCC[C@H]1C(=O)N[C@H](CO)CC(C)C (Ac-[dIva]QL[Aib]PAI[Aib]P[dIva]L[Aib]P[Leu(ol)])	–	> 25000 nM	> 76
CCCCCCCC(=O)NC(C)(C)C(=O)NCC(=O)N[C@@H](CC(C)C)C(=O)NC(C)(C)C(=O)NCC(=O)NCC(=O)N[C@@H](CC(C)C)C(=O)NC(C)(C)C(=O)NCC(=O)N[C@@H](CC(C)C)C(=O)N[C@H](CO)CC(C)C (HELM PEPTIDE1{[CCCCCCCC(=O)[*:2]].[Aib].G.L.[Aib].G.G.L.[Aib].G.L.[CC(C)C[C@@H](CO)N[*:1]]}$$$$V2.0)	–	–	> 11
CCCCCCCC(=O)NC(C)(C)C(=O)NCC(=O)N[C@@H](CC(C)C)C(=O)NC(C)(C)C(=O)NCC(=O)NCC(=O)N[C@H](C(=O)NC(C)(C)C(=O)NCC(=O)N[C@@H](CC(C)C)C(=O)N[C@H](CO)CC(C)C)C(C)C (HELM PEPTIDE1{[CCCCCCCC(=O)[*:2]].[Aib].G.L.[Aib].G.G.V.[Aib].G.L.[CC(C)C[C@@H](CO)N[*:1]]}$$$$V2.0)	–	–	> 28
CC(=O)NC(C)(C)C(=O)N[C@@H](C)C(=O)N[C@@H](C)C(=O)N[C@@H](C)C(=O)NC(C)(C)C(=O)NC(C)(C)C(=O)N[C@@H](CCC(N)=O)C(=O)NC(C)(C)C(=O)N[C@@H](CC(C)C)C(=O)NC(C)(C)C(=O)NCC(=O)N[C@@H](CC(C)C)C(=O)NC(C)(C)C(=O)N1CCC[C@H]1C(=O)N[C@H](C(=O)NC(C)(C)C(=O)NC(C)(C)C(=O)N[C@@H](CCC(N)=O)C(=O)N[C@@H](CCC(N)=O)C(=O)N[C@H](CO)Cc1ccccc1)C(C)C (HELM PEPTIDE1{[ac].[Aib].A.A.A.[Aib].[Aib].Q.[Aib].L.[Aib].G.L.[Aib].P.V.[Aib].[Aib].Q.Q.[OC[C@H](Cc1ccccc1)N[*:1]]}$$$$V2.0)	320 nM	5770 nM	18
CC[C@H](C)[C@H](NC(=O)[C@H](C)NC(=O)[C@@H]1CCCN1C(=O)C(C)(C)NC(=O)[C@H](CC(C)C)NC(=O)[C@H](CCC(N)=O)NC(=O)C(C)(C)NC(C)=O)C(=O)NC(C)(C)C(=O)N1CCC[C@H]1C(=O)NC(C)(C)C(=O)N[C@@H](CC(C)C)C(=O)NC(C)(C)C(=O)N1CCC[C@H]1C(=O)N[C@H](CO)CC(C)C (HELM PEPTIDE1{[ac].[Aib].Q.L.[Aib].P.A.I.[Aib].P.[Aib].L.[Aib].P.[CC(C)C[C@@H](CO)N[*:1]]}$$$$V2.0)	–	–	> 86
CC[C@H](C)[C@H](NC(=O)[C@H](CO)NC(=O)[C@@H]1CCCN1C(=O)C(C)(C)NC(=O)[C@H](CC(C)C)NC(=O)[C@H](CCC(N)=O)NC(=O)C(C)(C)NC(C)=O)C(=O)NC(C)(C)C(=O)N1CCC[C@H]1C(=O)NC(C)(C)C(=O)N[C@@H](CC(C)C)C(=O)NC(C)(C)C(=O)N1CCC[C@H]1C(=O)N[C@H](CO)CC(C)C (HELM PEPTIDE1{[ac].[Aib].Q.L.[Aib].P.S.I.[Aib].P.[Aib].L.[Aib].P.[CC(C)C[C@@H](CO)N[*:1]]}$$$$V2.0)	–	–	> 14
CC[C@H](C)[C@H](NC(=O)[C@H](CO)NC(=O)[C@@H]1CCCN1C(=O)C(C)(C)NC(=O)[C@H](CC(C)C)NC(=O)[C@H](CC(N)=O)NC(=O)[C@@](C)(CC)NC(C)=O)C(=O)NC(C)(C)C(=O)N1CCC[C@H]1C(=O)NC(C)(C)C(=O)N[C@@H](CC(C)C)C(=O)NC(C)(C)C(=O)N1CCC[C@H]1C(=O)N[C@H](CO)CC(C)C (HELM PEPTIDE1{[ac].[CC[C@@](C)(N[*:1])C(=O)[*:2]].N.L.[Aib].P.S.I.[Aib].P.[Aib].L.[Aib].P.[CC(C)C[C@@H](CO)N[*:1]]}$$$$V2.0)	–	–	> 43
CC[C@@](C)(NC(C)=O)C(=O)N[C@@H](CC(N)=O)C(=O)N[C@@H](CC(C)C)C(=O)NC(C)(C)C(=O)N1CCC[C@H]1C(=O)N[C@@H](CO)C(=O)N[C@H](C(=O)NC(C)(C)C(=O)N1CCC[C@H]1C(=O)NC(C)(C)C(=O)N[C@@H](CC(C)C)C(=O)NC(C)(C)C(=O)N1CCC[C@H]1C(=O)N[C@H](CO)CC(C)C)C(C)C (HELM PEPTIDE1{[ac].[CC[C@@](C)(N[*:1])C(=O)[*:2]].N.L.[Aib].P.S.V.[Aib].P.[Aib].L.[Aib].P.[CC(C)C[C@@H](CO)N[*:1]]}$$$$V2.0)	–	–	> 40
CC[C@H](C)[C@H](NC(=O)[C@H](C)NC(=O)[C@@H]1CCCN1C(=O)C(C)(C)NC(=O)[C@H](CC(C)C)NC(=O)[C@H](CCC(N)=O)NC(=O)[C@@](C)(CC)NC(C)=O)C(=O)NC(C)(C)C(=O)N1CCC[C@H]1C(=O)NC(C)(C)C(=O)N[C@@H](CC(C)C)C(=O)NC(C)(C)C(=O)N1CCC[C@H]1C(=O)N[C@H](CO)CC(C)C (HELM PEPTIDE1{[ac].[CC[C@@](C)(N[*:1])C(=O)[*:2]].Q.L.[Aib].P.A.I.[Aib].P.[Aib].L.[Aib].P.[CC(C)C[C@@H](CO)N[*:1]]}$$$$V2.0)	–	–	> 78
